Data reported in ChEMBL document CHEMBL1147105, “In vitro and in vivo activities of PD 0305970 and PD 0326448, new bacterial gyrase/topoisomerase inhibitors with potent antibacterial activities versus multidrug-resistant gram-positive and fastidious organism groups” (2007).
In brackets after ≈: the same amount, converted by molar mass.

Legend:
[1] = system: Staphylococcus saprophyticus; experiment: Antibacterial activity against Staphylococcus saprophyticus; type: functional
Outline: (§1)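 Broth microdilution MIC following CLSI guidelines, in cation-adjusted Mueller-Hinton broth, incubated at 35°C. Recent clinical isolates and reference strains, with identity confirmed by automated and standard microbiological methods. Results reported as MIC range, MIC50 and MIC90.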

Citrobacter freundii = experiment: Antibacterial activity against Citrobacter freundii; type: functional; outline: as §1
Streptococcus viridans = experiment: Antibacterial activity against Streptococcus viridans; type: functional
Outline: (§2)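 Broth microdilution MIC following CLSI guidelines, in cation-adjusted Mueller-Hinton broth with 3% lysed horse blood. Plates incubated at 35°C. Clinical isolates and reference strains, with identity confirmed by standard microbiological methods.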

Actinomyces sp. = experiment: Antibacterial activity against Actinomyces sp.; type: functional
Shigella flexneri = experiment: Antibacterial activity against Shigella flexneri; type: functional; outline: as §1
Burkholderia cepacia = experiment: Antibacterial activity against Burkholderia cepacia; type: functional; outline: as §1
Hoylesella oralis = experiment: Antibacterial activity against Prevotella oralis; type: functional
Outline: (§3)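 Anaerobic broth microdilution MIC following CLSI guidelines, in supplemented Brucella broth. Run in an anaerobe chamber under 5% CO2, 5% H2 and 90% N2 at 35°C, and read after 48 h. Reported as MIC range, MIC50 and MIC90.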

[2] = system: Peptoniphilus asaccharolyticus; experiment: Antibacterial activity against Peptostreptococcus asaccharolyticus; type: functional; outline: as §3
Clostridioides difficile = experiment: Antibacterial activity against Clostridium difficile; type: functional; outline: as §3
Anaerococcus prevotii = experiment: Antibacterial activity against Peptostreptococcus prevotii; type: functional; outline: as §3
Shigella dysenteriae = experiment: Antibacterial activity against Shigella dysenteriae; type: functional
Moraxella catarrhalis [3] = experiment: Antibacterial activity against beta-lactamase positive Moraxella catarrhalis; type: functional
Alloiococcus otitis = experiment: Antibacterial activity against Alloiococcus otitidis; type: functional
Outline: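 MIC by broth microdilution following CLSI guidelines, in cation-adjusted Mueller-Hinton broth with 3% lysed horse blood. Incubated at 35°C and read after 48 h. Reported as MIC range, MIC50 and MIC90.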

[4] = system: Bacteroides thetaiotaomicron; experiment: Antibacterial activity against Bacteroides thetaiotaomicron; type: functional; outline: as §3
Staphylococcus aureus = experiment: Antibacterial activity against oxacillin-susceptible Staphylococcus aureus; type: functional
Outline: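 MIC by CLSI broth microdilution for nonfastidious organisms, in cation-adjusted Mueller-Hinton broth incubated at 35°C.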

Klebsiella oxytoca = experiment: Antibacterial activity against Klebsiella oxytoca; type: functional; outline: as §1
Staphylococcus warneri = experiment: Antibacterial activity against Staphylococcus warneri; type: functional; outline: as §1
Enterococcus faecium = experiment: Antibacterial activity against Enterococcus faecium; type: functional
Outline: (§4)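 Broth microdilution MIC per CLSI guidelines, incubated at 35°C. Cation-adjusted Mueller-Hinton broth for nonfastidious organisms and staphylococci. Streptococci tested in the same broth with 3% lysed horse blood. Anaerobes tested in supplemented Brucella broth inside an anaerobe chamber (5% CO2, 5% H2, 90% N2), read after 48 h. Strains were mainly recent clinical isolates with confirmed identity.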

Bacteroides fragilis = experiment: Antibacterial activity against Bacteroides fragilis; type: functional; outline: as §3
Enterococcus faecalis [5] = experiment: Antibacterial activity against Enterococcus faecalis; type: functional; outline: as §4
Streptococcus sanguinis = experiment: Antibacterial activity against Streptococcus sanguis; type: functional; outline: as §2
Fusobacterium nucleatum = experiment: Antibacterial activity against Fusobacterium nucleatum; type: functional; outline: as §3
Enterococcus faecalis [6] = experiment: Antibacterial activity against VanB-resistant Enterococcus faecalis; type: functional; outline: as §4
Enterococcus gallinarum = experiment: Antibacterial activity against Enterococcus gallinarum; type: functional
[7] = system: Staphylococcus haemolyticus; experiment: Antibacterial activity against Staphylococcus haemolyticus; type: functional
Outline: (§5)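 Broth microdilution MIC following CLSI guidelines, in cation-adjusted Mueller-Hinton broth containing 3% lysed horse blood, incubated at 35°C. Clinical isolates with identity confirmed. Reported as MIC range, MIC50 and MIC90.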

[8] = system: Fusobacterium necrophorum; experiment: Antibacterial activity against Fusobacterium necrophorum; type: functional; outline: as §3
Cutibacterium acnes = experiment: Antibacterial activity against Propionibacterium acnes; type: functional
Listeria monocytogenes = experiment: Antibacterial activity against Listeria monocytogenes; type: functional; outline: as §5
Streptococcus agalactiae = experiment: Antibacterial activity against Streptococcus agalactiae; type: functional; outline: as §5
Corynebacterium jeikeium = experiment: Antibacterial activity against Corynebacterium jeikeium; type: functional; outline: as §5
[9] = system: Enterococcus casseliflavus; experiment: Antibacterial activity against Enterococcus casseliflavus; type: functional
Salmonella enteritidis = experiment: Antibacterial activity against Salmonella enterica serovar Enteritidis; type: functional, Salmonella enterica subsp. enterica serovar Enteritidis; outline: as §1
Moraxella catarrhalis [10] = experiment: Antibacterial activity against beta-lactamase negative Moraxella catarrhalis; type: functional
Bacteroides ovatus = experiment: Antibacterial activity against Bacteroides ovatus; type: functional; outline: as §3
Prevotella bivia = experiment: Antibacterial activity against Prevotella bivia; type: functional; outline: as §3

SMILES: Cc1c(N2CC[C@@H]([C@H](C)N)C2)c(F)cc2c(=O)[nH]c(=O)n(C3CC3)c12
- MIC50 [1]: 0.125 µg/mL (≈ 0.361 µM)
- MIC90 [1]: 0.5 µg/mL (≈ 1.44 µM)
- MIC50 (Citrobacter freundii): 8 µg/mL (≈ 23.1 µM)
- MIC90 (Citrobacter freundii): > 64 µg/mL
- MIC50 (Streptococcus viridans): 0.03 µg/mL (≈ 0.0866 µM)
- MIC90 (Streptococcus viridans): 0.06 µg/mL (≈ 0.173 µM)
- MIC (Actinomyces sp.): 1 µg/mL (≈ 2.89 µM)
- MIC50 (Shigella flexneri): 2 µg/mL (≈ 5.77 µM)
- MIC90 (Shigella flexneri): 4 µg/mL (≈ 11.5 µM)
- MIC50 (Burkholderia cepacia): 32 µg/mL (≈ 92.4 µM)
- MIC90 (Burkholderia cepacia): > 64 µg/mL
- MIC50 (Hoylesella oralis): 0.5 µg/mL (≈ 1.44 µM)
- MIC90 (Hoylesella oralis): 2 µg/mL (≈ 5.77 µM)
- MIC [2]: 0.06 µg/mL (≈ 0.173 µM)
- MIC50 (Clostridioides difficile): 2 µg/mL (≈ 5.77 µM)
- MIC90 (Clostridioides difficile): 8 µg/mL (≈ 23.1 µM)
- MIC (Anaerococcus prevotii): 0.06 µg/mL (≈ 0.173 µM)
- MIC50 (Shigella dysenteriae): 2 µg/mL (≈ 5.77 µM)
- MIC90 (Shigella dysenteriae): 4 µg/mL (≈ 11.5 µM)
- MIC50 (Moraxella catarrhalis [3]): 0.5 µg/mL (≈ 1.44 µM)
- MIC90 (Moraxella catarrhalis [3]): 0.5 µg/mL (≈ 1.44 µM)
- MIC50 (Alloiococcus otitis): 0.008 µg/mL (≈ 0.0231 µM)
- MIC90 (Alloiococcus otitis): 0.008 µg/mL (≈ 0.0231 µM)
- MIC50 [4]: 16 µg/mL (≈ 46.2 µM)
- MIC90 [4]: 32 µg/mL (≈ 92.4 µM)
- MIC50 (Staphylococcus aureus): 0.25 µg/mL (≈ 0.722 µM)
- MIC90 (Staphylococcus aureus): 0.25 µg/mL (≈ 0.722 µM)
- MIC50 (Klebsiella oxytoca): 2 µg/mL (≈ 5.77 µM)
- MIC90 (Klebsiella oxytoca): 16 µg/mL (≈ 46.2 µM)
- MIC (Staphylococcus warneri): 0.125 µg/mL (≈ 0.361 µM)
- MIC50 (Enterococcus faecium): 1 µg/mL (≈ 2.89 µM)
- MIC90 (Enterococcus faecium): 4 µg/mL (≈ 11.5 µM)
- MIC50 (Bacteroides fragilis): 8 µg/mL (≈ 23.1 µM)
- MIC90 (Bacteroides fragilis): 16 µg/mL (≈ 46.2 µM)
- MIC50 (Enterococcus faecalis [5]): 0.25 µg/mL (≈ 0.722 µM)
- MIC90 (Enterococcus faecalis [5]): 0.5 µg/mL (≈ 1.44 µM)
- MIC50 (Streptococcus sanguinis): 0.03 µg/mL (≈ 0.0866 µM)
- MIC90 (Streptococcus sanguinis): 0.06 µg/mL (≈ 0.173 µM)
- MIC (Fusobacterium nucleatum): 0.125 µg/mL (≈ 0.361 µM)
- MIC50 (Enterococcus faecalis [6]): 0.25 µg/mL (≈ 0.722 µM)
- MIC90 (Enterococcus faecalis [6]): 0.5 µg/mL (≈ 1.44 µM)
- MIC50 (Enterococcus gallinarum): 0.25 µg/mL (≈ 0.722 µM)
- MIC90 (Enterococcus gallinarum): 0.5 µg/mL (≈ 1.44 µM)
- MIC50 [7]: 0.25 µg/mL (≈ 0.722 µM)
- MIC90 [7]: 1 µg/mL (≈ 2.89 µM)
- MIC [8]: 0.125 µg/mL (≈ 0.361 µM)
- MIC50 (Cutibacterium acnes): 4 µg/mL (≈ 11.5 µM)
- MIC90 (Cutibacterium acnes): 8 µg/mL (≈ 23.1 µM)
- MIC50 (Listeria monocytogenes): 0.25 µg/mL (≈ 0.722 µM)
- MIC90 (Listeria monocytogenes): 0.25 µg/mL (≈ 0.722 µM)
- MIC50 (Streptococcus agalactiae): 0.015 µg/mL (≈ 0.0433 µM)
- MIC90 (Streptococcus agalactiae): 0.03 µg/mL (≈ 0.0866 µM)
- MIC50 (Corynebacterium jeikeium): 0.5 µg/mL (≈ 1.44 µM)
- MIC90 (Corynebacterium jeikeium): 1 µg/mL (≈ 2.89 µM)
- MIC50 [9]: 0.25 µg/mL (≈ 0.722 µM)
- MIC90 [9]: 0.25 µg/mL (≈ 0.722 µM)
- MIC50 (Salmonella enteritidis): 2 µg/mL (≈ 5.77 µM)
- MIC90 (Salmonella enteritidis): 4 µg/mL (≈ 11.5 µM)
- MIC50 (Moraxella catarrhalis [10]): 0.5 µg/mL (≈ 1.44 µM)
- MIC90 (Moraxella catarrhalis [10]): 1 µg/mL (≈ 2.89 µM)
- MIC50 (Bacteroides ovatus): 16 µg/mL (≈ 46.2 µM)
- MIC90 (Bacteroides ovatus): 32 µg/mL (≈ 92.4 µM)
- MIC50 (Prevotella bivia): 0.5 µg/mL (≈ 1.44 µM)
- MIC90 (Prevotella bivia): 2 µg/mL (≈ 5.77 µM)
